Assay results taken from ChEMBL document CHEMBL4673249, “Anticancer Effects of Honokiol via Mitochondrial Dysfunction Are Strongly Enhanced by the Mitochondria-Targeting Carrier Berberine” (J Med Chem, 2020).
pIC50: −log10 of the molar value. Active and inactive are the calls of the source. No cut-off for these calls is given here.

Experiments:
HepG2 [1] = test: Induction of mitochondrial dysfunction in human HepG2 cells assessed as […] at 1 to 4 uM after 24 hrs by JC-1 staining based flow cytometric analysis; type: functional, cell-based; conditions: dose 1-4 µM
HT-29 = test: Antiproliferative activity against human HT29 cells assessed as reduction in cell viability after 48 hrs by MTT assay; type: functional, cell-based; conditions: HT-29, 48 h
In short: (§1)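 Cell lines grown at 37 °C in 5% CO2: A2780, A549, HL7702 and PC3 in RPMI 1640; HT29 in McCoy's 5A; HepG2 and PANC-1 in DMEM; all media with 10% FBS and penicillin/streptomycin. Cells seeded and left overnight, then exposed to compound for 48 h. MTT (5 mg/mL solution) added for 4 h at 37 °C, formazan dissolved in DMSO, absorbance read at 570 nm. IC50 taken from viability; run in triplicate.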

PANC-1 = test: Antiproliferative activity against human PANC1 cells assessed as reduction in cell viability after 48 hrs by MTT assay; type: functional, cell-based; conditions: PANC-1, 48 h; in short: as §1
PC-3 [2] = test: Antiproliferative activity against human PC-3 cells assessed as reduction in cell viability after 48 hrs by MTT assay; type: functional, cell-based; conditions: PC-3, 48 h; in short: as §1
HepG2 [3] = test: Induction of autophagy in human HepG2 cells assessed as effect on P62 protein expression at 3 uM after 24 hrs by Western blot analysis; type: functional, cell-based
In short: (§2)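 HepG2 cells lysed in RIPA on ice for 20 min; protein measured by BCA. Lysates run on 10% SDS-PAGE and transferred to PVDF. Membranes blocked in 5% nonfat milk/TBST for 2 h, incubated with primary antibodies overnight at 4 °C, then HRP secondary antibody; bands detected by ECL.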

HepG2 [4] = test: Induction of autophagy in human HepG2 cells assessed as effect on LC3-2 protein expression at 3 uM after 24 hrs by Western blot analysis; type: functional, cell-based; in short: as §2
HepG2 [5] = test: Induction of morphological changes in human HepG2 cells assessed as accumulation of vacuoles at 3 uM after 24 hrs in presence of Nec-1 by microscopic method; type: functional, cell-based
In short: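 HepG2 cells pretreated with necrostatin-1 (30 μM, 2 h), then exposed to 3 μM compound. Vacuoles imaged by optical microscopy after 24 h.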

HepG2 [6] = test: Induction of cell death in human HepG2 cells at 3 uM after 12 hrs by MTT assay; type: functional, cell-based
HepG2 [7] = test: Induction of morphological changes in human HepG2 cells assessed as effect on size of vacuoles at 3 uM after 24 hrs in presence of z-VAD-fmk by microscopic analysis; type: functional, cell-based
In short: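 HepG2 cells preincubated with or without z-VAD-fmk (20 μM, 2 h), then treated with 3 μM compound. Vacuole number and size judged from optical microscopy images.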

HepG2 [8] = test: Induction of cell death in human HepG2 cells assessed as reduction in cell viability after 24 hrs in presence of z-VAD-fmk by MTT assay; type: functional, cell-based
In short: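 HepG2 cells pretreated with 20 μM z-VAD-fmk for 2 h, then exposed to a range of doses. Viability measured by MTT: 4 h at 37 °C, formazan in DMSO, absorbance at 570 nm.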

HepG2 [9] = test: Induction of apoptosis in human HepG2 cells assessed as late apoptotic cells at 4 uM after 24 hrs by annexin V/propidium iodide staining based flow cytometric analysis (reference value: 3.22%); type: functional
HepG2 [10] = test: Induction of apoptosis in human HepG2 cells assessed as late apoptotic cells at 2 uM after 24 hrs by annexin V/propidium iodide staining based flow cytometric analysis (reference value: 3.22%); type: functional
HepG2 [11] = test: Induction of apoptosis in human HepG2 cells assessed as early apoptotic cells at 4 uM after 24 hrs by annexin V/propidium iodide staining based flow cytometric analysis (reference value: 1.29%); type: functional
HepG2 [12] = test: Induction of apoptosis in human HepG2 cells assessed as viable cells at 4 uM after 24 hrs by annexin V/propidium iodide staining based flow cytometric analysis (reference value: 95.3%); type: functional; conditions: read-out: Activity
HepG2 [13] = test: Induction of apoptosis in human HepG2 cells assessed as viable cells at 1 uM after 24 hrs by annexin V/propidium iodide staining based flow cytometric analysis (reference value: 95.3%); type: functional; conditions: read-out: Activity
HepG2 [14] = test: Induction of apoptosis in human HepG2 cells assessed as decrease in pro-caspase 12 protein expression at 1 to 4 uM after 24 hrs by Western blot analysis; type: functional, cell-based; conditions: dose 1-4 µM; in short: as §2
HepG2 [15] = test: Induction of apoptosis in human HepG2 cells assessed as increase in cleaved-caspase 9 protein expression at 1 to 4 uM after 24 hrs by Western blot analysis; type: functional, cell-based; conditions: dose 1-4 µM; in short: as §2
HepG2 [16] = test: Induction of apoptosis in human HepG2 cells assessed as increase in cleaved-caspase 3 protein expression at 1 to 4 uM after 24 hrs by Western blot analysis; type: functional, cell-based; conditions: dose 1-4 µM; in short: as §2
[17] = Ratio of HN drug uptake to test compound drug uptake in human HepG2 cells at 5 uM after 12 hrs by HPLC analysis; type: ADME, cell-based; conditions: hepg2, 12 h
In short: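 HepG2 cells treated with 5 μM compound or honokiol for 12 h. Mitochondria isolated with a kit by centrifugation at 600g then 11000g, 4 °C, 10 min each. Whole-cell and mitochondrial drug measured by HPLC on a C18 column, methanol-0.1% acetic acid (80:20), at 265 nm (derivative) and 210 nm (honokiol). Run thrice.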

[18] = Selectivity ratio of IC50 for antiproliferative activity against human L02 cells to IC50 for antiproliferative activity human HepG2 cells; type: toxicity, cell-based; conditions: L02 cells and HepG2 cells, read-out: Ratio IC50
In short: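 MTT assay after 48 h drug exposure. Cells seeded overnight, MTT (5 mg/mL stock) added for 4 h at 37 °C, formazan dissolved in DMSO, absorbance read at 570 nm. IC50 taken from viability, repeated in triplicate, and the IC50 ratio calculated.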

L02 = test: Induction of morphological changes in human L02 cells assessed as accumulation of cytoplasmic vacuoles at 4 uM after 24 hrs by optical microscopic method; type: cell-based; conditions: l02, 24 h
In short: (§3)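 Cells grown at 37 °C, 5% CO2 in media with 10% FBS and penicillin/streptomycin, then treated with compound. Cytoplasmic vacuoles judged by optical microscopy. Time course at 4 μM, or 10 h exposure across increasing concentrations.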

PC-3 [19] = test: Induction of morphological changes in human PC3 cells assessed as accumulation of cytoplasmic vacuoles at 4 uM after 24 hrs by optical microscopic method; type: functional, cell-based; in short: as §3
A2780 = test: Induction of morphological changes in human A2780 cells assessed as accumulation of cytoplasmic vacuoles at 4 uM after 24 hrs by optical microscopic method; type: functional, cell-based
HepG2 [20] = test: Induction of mitochondrial dysfunction in human HepG2 cells assessed as dispersive puncta formation at 2 to 4 uM after 12 hrs by calcein-AM staining based fluorescence microscopic analysis; type: functional, cell-based; conditions: dose 2-4 µM
In short: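 HepG2 cells in glass-bottom plates treated for 12 h. Co-loaded with 1.5 μM calcein-AM and 5 mM CoCl2 in DMEM at 37 °C for 20 min; CoCl2 quenches cytosolic calcein. Washed three times with PBS and imaged by fluorescence microscopy through a 525-nm bandpass filter.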

HepG2 [21] = test: Induction of mitochondrial morphological changes in human HepG2 cells assessed as dilation of mitochondria at 3 uM measured after 12 hrs by MitoTracker red CMXRos by confocal microscopic method; type: functional, cell-based
In short: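 HepG2 cells stained with MitoTracker Red CMXRos; fluorescence and phase-contrast images taken by laser confocal microscopy.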

For C=CCc1ccc(O)c(-c2ccc(OCCCCCc3c4[n+](cc5c(OC)c(OC)ccc35)CCc3cc5c(cc3-4)OCO5)c(CC=C)c2)c1.[I-], the Activity (HepG2 [1]) was “Active”, the pIC50 (HT-29) was less than 5.30 and the pIC50 (PANC-1) was 5.48. The pIC50 (PC-3 [2]) was 5.65, the Activity (HepG2 [3]) was “inactive” and the Activity (HepG2 [4]) was “inactive”. For the same compound, the Activity (HepG2 [5]) was “Active”, the Activity (HepG2 [6]) was “Active” and the Activity (HepG2 [7]) was “inactive”. For the same compound, the Activity (HepG2 [8]) was “Active”, the Activity (HepG2 [9]) was 17.6% and the Activity (HepG2 [10]) was 3.51%. For the same compound, the Activity (HepG2 [11]) was 7.91%, the viability at 4 µM (HepG2 [12]) was 73.3% and the viability at 1 µM (HepG2 [13]) was 93.3%. For the same compound, the Activity (HepG2 [14]) was “Active”, the Activity (HepG2 [15]) was “Active” and the Activity (HepG2 [16]) was “Active”. For the same compound, the Ratio [17] was 2.5, the selectivity ratio [18] was 2.8 and the Activity (L02) was “Active”. The Activity (PC-3 [19]) was “Active”, the Activity (A2780) was “Active” and the Activity (HepG2 [20]) was “Active”. The Activity (HepG2 [21]) was “Active”.
